In brackets after ≈: the same amount, converted by molar mass.
Columns and labels:
A549 = assay: Cytotoxicity against human A549 cells after 2 days; assay type: functional, cell-based; details: A549, 48 h
In short: (§1)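 Growth inhibition under continuous exposure for 2 days. Stock solutions were made in DMSO and kept at -70 °C, then diluted into culture medium to a final DMSO of ≤1% (v/v). EC50 was taken as the concentration giving 50% growth inhibition.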

MCF7 = assay: Cytotoxicity against human MCF7 cells after 2 days; assay type: functional, cell-based; details: MCF7, 48 h; in short: as §1

| SMILES | EC50 (A549) | EC50 (MCF7) |
| --- | --- | --- |
| C[C@H]1CC[C@@]2(OC1)O[C@H]1C[C@H]3[C@@H]4CC[C@@H]5C[C@@H](O[C@@H]6O[C@H](CO)[C@@H](O[C@@H]7O[C@@H](C)[C@H](O)[C@@H](O)[C@H]7O)[C@H](O)[C@H]6O[C@H]6OC[C@H](O)[C@@H](O)[C@@H]6O)CC[C@]5(C)[C@H]4CC[C@]3(C)[C@H]1[C@@H]2C | 2.3 µg/mL (≈ 2.68 µM) | 3 µg/mL (≈ 3.5 µM) |
| C[C@H]1CC[C@@]2(OC1)O[C@H]1C[C@H]3[C@@H]4CC[C@@H]5C[C@@H](O[C@@H]6O[C@H](CO)[C@@H](O[C@@H]7OC[C@@H](O)[C@H](O)[C@H]7O)[C@H](O)[C@H]6O)CC[C@]5(C)[C@H]4CC[C@]3(C)[C@H]1[C@@H]2C [ASPAFILIOSIDE A] | 9.4 µg/mL (≈ 13.2 µM) | > 20 µg/mL |
| COc1cc([C@@H]2c3cc4c(cc3[C@@H](O[C@@H]3O[C@@H]5CO[C@@H](C)O[C@H]5[C@H](O)[C@H]3O)[C@H]3COC(=O)[C@H]23)OCO4)cc(OC)c1O [ETOPOSIDE] | 0.8 µg/mL (≈ 1.36 µM) | 2.8 µg/mL (≈ 4.76 µM) |
| C[C@@H]1CC[C@@]2(OC1)O[C@H]1C[C@H]3[C@@H]4CC[C@H]5C[C@@H](O[C@@H]6O[C@H](CO[C@@H]7OC[C@H](O)[C@H](O)[C@H]7O)[C@@H](O[C@@H]7OC[C@@H](O)[C@H](O)[C@H]7O)[C@H](O)[C@H]6O)CC[C@]5(C)[C@H]4CC(=O)[C@]3(C)[C@H]1[C@@H]2C [FILIASPAROSIDE A] | 13.3 µg/mL (≈ 15.5 µM) | 11.2 µg/mL (≈ 13.1 µM) |
| C[C@@H]1CC[C@@]2(OC1)O[C@H]1C[C@H]3[C@@H]4CC[C@H]5C[C@@H](O[C@@H]6O[C@H](CO[C@@H]7OC[C@H](O)[C@H](O)[C@H]7O)[C@@H](O)[C@H](O)[C@H]6O)CC[C@]5(C)[C@H]4CC(=O)[C@]3(C)[C@H]1[C@@H]2C [FILIASPAROSIDE B] | 16.4 µg/mL (≈ 22.6 µM) | 16.8 µg/mL (≈ 23.2 µM) |
| C[C@H]1CC[C@@]2(OC1)O[C@H]1C[C@H]3[C@@H]4CC[C@@H]5C[C@@H](O[C@@H]6O[C@H](CO[C@@H]7OC[C@H](O)[C@H](O)[C@H]7O)[C@@H](O)[C@H](O)[C@H]6O)CC[C@]5(C)[C@H]4CC[C@]3(C)[C@H]1[C@@H]2C [FILIASPAROSIDE D] | 2.4 µg/mL (≈ 3.38 µM) | 10.3 µg/mL (≈ 14.5 µM) |

From ChEMBL document CHEMBL1141248, “Filiasparosides A-D, cytotoxic steroidal saponins from the roots of Asparagus filicinus” (J Nat Prod, 2007)
